What was measured:
[1] = target: T1, Nuclear receptor ROR-gamma (Homo sapiens, UniProt P51449); experiment: Inverse agonist activity at APC-labeled RORgammat LBD (unknown origin) assessed as inhibition of N-(2-chloro-6-fluorobenzyl)-N-((20-methoxy-[1,10-biphenyl]-4-yl)methyl)benzenesulfonamide -induced co-activator europium-labeled SRC1 peptide recruitment after 1 hr by LANCE-FRET assay
T1 sequence (P51449 whole entry): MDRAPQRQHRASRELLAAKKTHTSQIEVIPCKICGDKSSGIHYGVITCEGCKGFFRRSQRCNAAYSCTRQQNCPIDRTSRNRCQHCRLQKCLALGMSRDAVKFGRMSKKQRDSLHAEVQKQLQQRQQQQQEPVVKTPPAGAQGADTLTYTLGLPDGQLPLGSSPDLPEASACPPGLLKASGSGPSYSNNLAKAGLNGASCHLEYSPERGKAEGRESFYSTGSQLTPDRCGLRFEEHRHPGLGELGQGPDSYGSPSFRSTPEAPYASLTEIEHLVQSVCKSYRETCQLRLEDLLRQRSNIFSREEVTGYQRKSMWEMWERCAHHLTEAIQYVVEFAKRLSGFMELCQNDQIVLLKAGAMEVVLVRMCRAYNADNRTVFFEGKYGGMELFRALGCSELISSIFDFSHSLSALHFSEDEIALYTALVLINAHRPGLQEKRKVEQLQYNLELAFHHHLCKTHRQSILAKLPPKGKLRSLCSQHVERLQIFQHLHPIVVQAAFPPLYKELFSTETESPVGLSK

[2] = Intrinsic clearance in mouse liver microsomes; assay type: ADME, microsome
[3] = Inhibition of mouse splenocytes-derived CD4+ Th17 cell differentiation assessed as reduction in IL-17 production at 0.3 uM by flow cytometry relative to control; assay type: functional
Summary of the method: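 CD4+ T cells were taken from mouse splenocytes by negative selection and skewed to Th17 over 4 days with anti-CD3 0.25 μg/mL, anti-CD28 1 μg/mL, anti-IFN-γ and anti-IL-4 2 μg/mL each, TGF-β 5 ng/mL and IL-6 20 ng/mL. Compound or DMSO was added on day 0. IL-17+ CD4+ cells were measured by intracellular staining and flow cytometry.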

[4] = target: T2, Nuclear receptor ROR-gamma (Homo sapiens) (UniProt P51449); experiment: Agonist activity at APC-labeled RORgammat LBD (unknown origin) assessed as co-activator europium-labeled SRC1 peptide recruitment after 1 hr by LANCE-FRET assay relative to control
T2 sequence (whole entry): T1 sequence (P51449 whole entry)

Row | IC50 ([1]; read-out: IC50) | SMILES | also measured
1 | 58.5 nM | CCn1c2ccc(Cl)cc2c2cc(C(=O)NCc3ccc(S(=O)(=O)CC)cc3)ccc21 | CLint [2]: 0.197 mL/min/g; inhibition at 0.3 µM [3]: 58.8%
2 | 7670 nM | CCn1c2ccccc2c2cc(NC(=O)CNC(=O)Cc3ccc(S(=O)(=O)CC)cc3)ccc21 | –
3 | 1220 nM | CCn1c2ccccc2c2cc(C(=O)NCc3ccc(S(=O)(=O)CC)cn3)ccc21 | –
4 | 426 nM | CCn1c2c(c3cc(C(=O)NCc4ccc(S(=O)(=O)CC)cc4)ccc31)CCCC2 | –
5 | 1320 nM | CCn1c2c(c3cc(C(=O)NCc4ccc(S(=O)(=O)CC)cc4)ccc31)CCC2 | –
6 | 5160 nM | CCn1ccc2cc(C(=O)NCc3ccc(S(=O)(=O)CC)cc3)ccc21 | –
7 | 167 nM | CCn1c2ccccc2c2cc(C(=O)NCc3ccc(S(=O)(=O)CC)cc3)ccc21 | CLint [2]: 0.305 mL/min/g; inhibition at 0.3 µM [3]: 40%
8 | 3000 nM | CCn1c2ccc(C(=O)NCc3ccc(S(=O)(=O)CC)cc3)cc2c2ncccc21 | –
9 | 156 nM | CCn1c2ccc(F)cc2c2cc(C(=O)NCc3ccc(S(=O)(=O)CC)cc3)ccc21 | CLint [2]: 0.348 mL/min/g; inhibition at 0.3 µM [3]: 45.9%
10 | 1100 nM | CCn1c2ccccc2c2cc(C(=O)NCc3ccc(S(C)(=O)=O)cc3)ccc21 | –
11 | 16200 nM | CCn1c2ccccc2c2cc(NC(=O)NCc3ccc(S(=O)(=O)CC)cc3)ccc21 | –
12 | 566 nM | CCS(=O)(=O)c1ccc(CNC(=O)c2ccc3c(c2)c2ccccc2n3C)cc1 | –
13 | 5400 nM | CCS(=O)(=O)c1ccc(CNC(=O)c2ccc3[nH]c4ccccc4c3c2)cc1 | –
14 | 313 nM | CCn1c2ccccc2c2cc(C(=O)NCc3ccc(S(=O)(=O)NC)cc3)ccc21 | –
15 | 47.8 nM | CCn1c2ccc(C)cc2c2cc(C(=O)NCc3ccc(S(=O)(=O)CC)cc3)ccc21 | CLint [2]: 0.368 mL/min/g; inhibition at 0.3 µM [3]: 43.6%
16 | 170 nM | CCn1c2ccccc2c2cc(NC(=O)Cc3ccc(S(=O)(=O)CC)cc3)ccc21 | –
17 | 1450 nM | CCCS(=O)(=O)c1ccc(CNC(=O)c2ccc3c(c2)c2ccccc2n3CC)cc1 | –
18 | – | CCn1c2ccccc2c2cc(C(=O)NCC(C)NC(=O)Cc3ccc(S(=O)(=O)CC)cc3)ccc21 (centres undefined) | IC50 [1]: Not Active
19 | 914 nM | CCn1c(C)c(C)c2cc(C(=O)NCc3ccc(S(=O)(=O)CC)cc3)ccc21 | –

Row | SMILES | IC50 ([1]; read-out: IC50) | also measured
20 | CCCn1c2ccccc2c2cc(C(=O)NCc3ccc(S(=O)(=O)CC)cc3)ccc21 | 138 nM | –
21 | CCS(=O)(=O)c1ccc(CNC(=O)c2ccc3c(c2)c2ccccc2n3CC(C)C)cc1 | 69.6 nM | –
22 | CCS(=O)(=O)c1ccc(CNC(=O)c2ccc3c(c2)c2ccccc2n3CC2CCCCC2)cc1 | 33.5 nM | Emax [4]: 54%
23 | CCS(=O)(=O)c1ccc(CNC(=O)c2ccc3c(c2)c2ccccc2n3CC2CCC2)cc1 | 54.9 nM | –
24 | CCS(=O)(=O)c1ccc(CNC(=O)c2ccc3c(c2)c2ccccc2n3CC2CC2)cc1 | 81.9 nM | –
25 | CCS(=O)(=O)c1ccc(CNC(=O)c2ccc3c(c2)c2ccccc2n3C(C)C)cc1 | 358 nM | –

— ChEMBL document CHEMBL4196040, “Discovery of carbazole carboxamides as novel RORγt inverse agonists” (Eur J Med Chem, 2018)
